# Assays:
# [1] = target: T1, Human immunodeficiency virus type 1 protease (Human immunodeficiency virus 1, UniProt Q72874); test: Binding affinity against HIV-1 protease
# [2] = tested on: Human immunodeficiency virus 1; test: (§1) Effective dose against inhibition of HIV-1 protease in CEM cells; type: functional; settings: Human immunodeficiency virus 1, CCRF-CEM; read-out: ED50 (the source's name)
# How it was run: (§2)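 HIV-1-induced killing of CEM-SS cells; cell viability read by MTT tetrazolium metabolism. ED50 = concentration giving 50% inhibition of HIV-1-induced cell death. Run at Southern Research Institute.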
# [3] = target: T1, Human immunodeficiency virus type 1 protease; test: Compound was tested for binding affinity against HIV protease
# CCRF-CEM = test: Antiviral activity againsy HIV-1 in CEM cells; type: functional; settings: Homo sapiens, read-out: ED50 (the source's name); how it was run: as §2
# [4] = Toxic concentration at which 50% of CEM-SS cells were viable (uninfected with virus) as determined by metabolism of MTT in(uM).; type: toxicity, cell-based; settings: human, read-out: TC50 (the source's name)
# How it was run: (§3)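 Uninfected CEM-SS cells; viability read by MTT metabolism. TC50 = concentration giving 50% reduction in number of viable cells; reported in μM.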
# [5] = Maximal concentration in monkey plasma after 25 mg/kg oral dose; type: ADME, organism-based; parameters: dose 25 mg/kg, route oral; settings: simiiformes
# [6] = Pharmacokinetic parameter Cmax determined after oral administration of 50 mg/kg to rat; type: ADME, organism-based; parameters: dose 50 mg/kg, route oral; settings: in vivo
# [7] = Pharmacokinetic parameter Cmax determined after intravenous administration of 50 mg/kg to rat; type: ADME, organism-based; parameters: dose 50 mg/kg, route intravenous; settings: in vivo
# [8] = Pharmacokinetic parameter half life determined after oral administration of 15 mg/kg to dog; type: ADME, organism-based, Canis lupus familiaris; parameters: dose 15 mg/kg, route oral; settings: in vivo
# [9] = Pharmacokinetic parameter half life determined after intravenous administration of 50 mg/kg to rat; type: ADME, organism-based; parameters: dose 50 mg/kg, route intravenous; settings: in vivo
# [10] = Fraction of compound bio available orally in rat at dosage 50(mg/kg) by po administration; type: ADME, organism-based; settings: in vivo
# [11] = Pharmacokinetic parameter Cmax determined after oral administration of 15 mg/kg to dog; settings: in vivo
# [12] = Pharmacokinetic parameter half life determined after intravenous administration of 60 mg/kg to rat; type: ADME, organism-based; parameters: dose 60 mg/kg, route intravenous; settings: in vivo
# [13] = Pharmacokinetic parameter Cmax determined after intravenous administration of 60 mg/kg to rat; type: ADME, organism-based; parameters: dose 60 mg/kg, route intravenous; settings: in vivo
# Rattus norvegicus [14] = test: Fraction of compound bio available orally in rat at dosage 50(mg/kg) by po administration.; settings: in vivo
# [15] = Pharmacokinetic parameter Cmax determined after peroral administration of 25 mg/kg to monkey; type: ADME, organism-based; parameters: dose 25 mg/kg, route oral; settings: simiiformes, in vivo, po
# [16] = Pharmacokinetic parameter half life determined after peroral administration of 25 mg/kg to monkey; type: ADME, organism-based; parameters: dose 25 mg/kg, route oral; settings: simiiformes, in vivo, po
# [17] = Pharmacokinetic parameter Cmax determined after oral administration of 30 mg/kg to dog; settings: in vivo
# [18] = Pharmacokinetic parameter half life determined after intravenous administration of 15 mg/kg to dog; type: ADME, organism-based, Canis lupus familiaris; parameters: dose 15 mg/kg, route intravenous; settings: in vivo
# [19] = Pharmacokinetic parameter Cmax determined after peroral administration of 50 mg/kg to rat; type: ADME, organism-based; parameters: dose 50 mg/kg, route oral; settings: in vivo, po
# [20] = Pharmacokinetic parameter Cmax determined after oral administration of 30 mg/kg abd antacid (CaCO3 dosed orally 10 min prior to and 60 min postdosing) to dog; settings: in vivo
# [21] = Fraction of compound bio available orally in monkey at dosage 25(mg/kg) by po administration.; settings: primates, in vivo
# [22] = Pharmacokinetic parameter Cmax determined after intravenous administration of 25 mg/kg to monkey; type: ADME, organism-based; parameters: dose 25 mg/kg, route intravenous; settings: simiiformes, in vivo
# [23] = Pharmacokinetic parameter half life determined after intravenous administration of 25 mg/kg to monkey; type: ADME, organism-based; parameters: dose 25 mg/kg, route intravenous; settings: simiiformes, in vivo
# [24] = Fraction of compound bio available orally in dog at dosage 30(mg/kg) by po administration.; type: ADME, organism-based, Canis lupus familiaris; settings: in vivo
# [25] = Fraction of compound bio available orally in dog at dosage 15(mg/kg) by po administration.; type: ADME, organism-based, Canis lupus familiaris; settings: in vivo
# [26] = Oral bioavailability in rat (dose 50 mg/kg); type: ADME, organism-based; settings: in vivo
# [27] = Pharmacokinetic parameter half life determined after peroral administration of 30 mg/kg abd antacid (CaCO3 dosed orally 10 min prior to and 60 min postdosing) to dog; settings: in vivo, po
# [28] = Toxic concentration at which 50% of CEM-SS cells were viable (uninfected with virus) as determined by metabolism of MTT; type: toxicity, cell-based; settings: human, read-out: TC50 (the source's name); how it was run: as §3
# [29] = Pharmacokinetic parameter Cmax determined after peroral administration of 15 mg/kg to dog; settings: in vivo, po
# [30] = Pharmacokinetic parameter half life determined after peroral administration of 15 mg/kg to dog; settings: in vivo, po
# [31] = Pharmacokinetic parameter Cmax determined after peroral administration of 25 mg/kg to monkey; No levels; type: ADME, organism-based; parameters: dose 25 mg/kg, route oral; settings: simiiformes, in vivo, po
# [32] = Pharmacokinetic parameter Cmax determined after peroral administration of 15 mg/kg to dog; type: ADME, organism-based, Canis lupus familiaris; parameters: dose 15 mg/kg, route oral; settings: in vivo, po
# Rattus norvegicus [33] = test: Pharmacokinetic parameter Cmax determined after oral administration of 50 mg/kg to rat; No levels; type: ADME, organism-based; parameters: dose 50 mg/kg, route oral; settings: in vivo
# CEM-SS = test: as §1; type: functional; settings: Homo sapiens, read-out: ED50 (the source's name); how it was run: as §2
# [34] = Toxic concentration at which 50% of CEM-SS cells were viable (uninfected with virus) as determined by metabolism of MTT in(uM); type: toxicity, cell-based; settings: human, read-out: TC50 (the source's name); how it was run: as §3
structure (smiles),measurement,setting,value
CCC1(N(CCO)C(=O)c2ccccc2CCC(O)Cc2ccc(C)cc2C(=O)N(CCO)C(C)(C)C2CCOCC2)CCCC1 (configuration not stated),Ki,[1],35 nM
same,EC50,[2],1110 nM
CCN(C(=O)c1ccccc1CC(O)CCc1ccccc1C(=O)N(CCO)C1(CC)CCCC1)C(C)(C)c1ccccc1 (configuration not stated),Ki,[1],51 nM
same,EC50,[2],1700 nM
CCC1(N(CCO)C(=O)c2ccccc2CCC(O)Cc2ccc(C)cc2C(=O)N(CC2COC(C)(C)OC2)C(C)(C)c2ccccc2)CCCC1 (configuration not stated),Ki,[3],4 nM
same,EC50,CCRF-CEM,590 nM
CC(C)(C)NC(=O)c1ccccc1CCC(O)Cc1ccccc1C(=O)NC(C)(C)C (configuration not stated),Ki,[1],20000 nM
CC(C)(C)N(CCO)C(=O)c1ccccc1CCC(O)Cc1ccccc1C(=O)N(CCO)C(C)(C)C (configuration not stated),EC50,[2],36000 nM
same,CC50,[4],> 150000 nM
Cc1ccc(CC(O)CCc2ccccc2C(=O)N(CCO)C(C)(C)c2ccccc2)c(C(=O)N(CCO)C(C)(C)c2ccccc2)c1 (configuration not stated),Cmax,[5],860 ng/mL
same,Cmax,[6],1200 ng/mL
same,Cmax,[7],88900 ng/mL
same,half-life,[8],2.07 h
same,Ki,[1],18 nM
same,EC50,[2],810 nM
same,half-life,[9],0.5 h
same,bioavailability,[10],34%
same,Cmax,[11],390 ng/mL
CCC1(N(CCO)C(=O)c2ccccc2CCC(O)Cc2ccc(C)cc2C(=O)N(CCO)C2(c3ccccc3)CCCC2)CCCC1 (configuration not stated),Ki,[1],0.4 nM
same,EC50,[2],790 nM
CC(C)(C)N(CCO)C(=O)c1ccccc1CCC(O)Cc1ccccc1C(=O)N(CCO)C(C)(C)c1ccccc1 (configuration not stated),Ki,[1],90 nM
same,EC50,[2],3400 nM
same,CC50,[4],> 150000 nM
CCC1(N(CCO)C(=O)c2ccccc2CCC(O)Cc2ccc(C)cc2C(=O)N(CCO)C(C)(C)c2ccc(OCc3cccnc3)cc2)CCCC1 (configuration not stated),half-life,[12],1 h
same,Cmax,[6],860 ng/mL
same,Ki,[1],2 nM
same,EC50,[2],650 nM
same,Cmax,[13],87200 ng/mL
same,bioavailability,Rattus norvegicus [14],5%
CCC1(N(CCO)C(=O)c2ccccc2CCC(O)Cc2ccc(C)cc2C(=O)N(CCO)C(C)(C)c2ccccc2)CCCC1 (configuration not stated),Cmax,[15],1910 ng/mL
same,half-life,[16],1.07 h
same,Cmax,[17],690 ng/mL
same,Cmax,[7],88400 ng/mL
same,half-life,[18],0.24 h
same,Cmax,[19],2780 ng/mL
same,Cmax,[20],3260 ng/mL
same,Ki,[1],8 nM
same,EC50,[2],780 nM
same,bioavailability,[21],32%
same,CC50,[4],103000 nM
same,Cmax,[22],18300 ng/mL
same,half-life,[9],1.3 h
same,half-life,[23],1.08 h
same,bioavailability,[24],33%
same,bioavailability,[25],3%
same,bioavailability,[26],39%
same,half-life,[27],0.52 h
Cc1ccc(CC(O)CCc2ccccc2C(=O)N(CCO)C(C)(C)C)c(C(=O)N(CCO)C(C)(C)c2ccccc2)c1 (configuration not stated),Ki,[1],63 nM
same,EC50,[2],4200 nM
CC(C)(C)NC(=O)c1ccccc1C[C@@H](O)[C@H](Cc1ccccc1)NC(=O)[C@H](CC(N)=O)NC(=O)c1cnc2ccccc2c1,CC50,[28],122000 nM
same,EC50,[2],20 nM
CC(C)(C)N(CCO)C(=O)c1ccccc1CCC(O)Cc1ccccc1C(=O)N(CCO)C(C)(C)c1ccc2ccccc2c1 (configuration not stated),Ki,[1],145 nM
same,EC50,[2],7200 nM
CCC1(N(CCO)C(=O)c2ccccc2CCC(O)Cc2ccc(C)cc2C(=O)N(CC(CO)CO)C(C)(C)c2ccccc2)CCCC1 (configuration not stated),Cmax,[15],810 ng/mL
same,Cmax,[6],1160 ng/mL
same,Cmax,[7],52200 ng/mL
same,Cmax,[29],1170 ng/mL
same,Ki,[1],10 nM
same,EC50,[2],950 nM
same,half-life,[9],1 h
same,half-life,[30],0.34 h
same,bioavailability,[26],7%
CC(C)(C)N(CCO)C(=O)c1ccccc1CCC(O)Cc1ccccc1C(=O)N(CCO)C(C)(C)Cc1ccccc1 (configuration not stated),Ki,[1],1300 nM
CCC1(N(CCO)C(=O)c2ccccc2CCC(O)Cc2ccc(Cl)cc2C(=O)N(CCO)C(C)(C)c2ccccc2)CCCC1 (configuration not stated),Cmax,[6],1400 ng/mL
same,Cmax,[7],111000 ng/mL
same,Cmax,[31],No levels
same,Ki,[1],2 nM
same,EC50,[2],720 nM
same,CC50,[4],97000 nM
same,half-life,[9],1.7 h
same,Cmax,[32],590 ng/mL
same,bioavailability,[26],31%
CCC1(N(CCO)C(=O)c2ccccc2CCC(O)Cc2ccc(C)cc2C(=O)N(CCO)C(C)(C)c2ccc(O)cc2)CCCC1 (configuration not stated),Cmax,[7],41300 ng/mL
same,Ki,[1],6 nM
same,EC50,[2],880 nM
same,half-life,[9],1.4 h
same,bioavailability,[26],0%
same,Cmax,Rattus norvegicus [33],No levels
CC(C)(C)N(CCO)C(=O)c1ccccc1CC(O)CSc1ccccc1C(=O)N(CCO)C(C)(C)C (configuration not stated),Ki,[1],18000 nM
CC(C)(C)NC(=O)[C@@H]1C[C@@H]2CCCC[C@@H]2CN1C[C@@H](O)[C@H](Cc1ccccc1)NC(=O)[C@H](CC(N)=O)NC(=O)c1cnc2ccccc2c1,CC50,[28],> 10000 nM
same,EC50,CEM-SS,2 nM
same,Ki,[3],0.9 nM
Cc1ccc(CCC(O)Cc2ccccc2C(=O)N(CCO)C(C)(C)c2ccccc2)c(C(=O)N(CCO)C(C)(C)C)c1 (configuration not stated),Ki,[1],150 nM
same,EC50,[2],4900 nM
CC(C)(C)NC(=O)c1ccccc1SCC(O)Cc1ccccc1C(=O)N(CCO)C(C)(C)C (configuration not stated),Ki,[1],34000 nM
CCC1(N(CCO)C(=O)c2ccccc2CCC(O)Cc2ccc(C)cc2C(=O)N(CCO)C(C)(C)c2ccc(OCCN3CCOCC3)cc2)CCCC1 (configuration not stated),Ki,[1],9 nM
same,EC50,[2],840 nM
CC(C)(c1ccccc1)N(CCO)C(=O)c1ccccc1CCC(O)Cc1ccccc1C(=O)N(CCO)C(C)(C)c1ccccc1 (configuration not stated),CC50,[34],122000 nM
same,Ki,[1],21 nM
same,EC50,[2],2200 nM
CCCC(CC)(CC)N(CCO)C(=O)c1cc(C)ccc1CC(O)CCc1ccccc1C(=O)N(CCO)C1(CC)CCCC1 (configuration not stated),Ki,[1],6 nM
same,EC50,[2],1370 nM
CCC1(N(CCO)C(=O)c2ccccc2CCC(O)Cc2ccc(C)cc2C(=O)N(CCC(O)CO)C(C)(C)c2ccccc2)CCCC1 (configuration not stated),Cmax,[6],840 ng/mL
same,Cmax,[7],111000 ng/mL
same,Ki,[1],10 nM
same,EC50,[2],860 nM
same,half-life,[9],1.3 h
same,bioavailability,[26],2%
CCCC(CC)(CC)N(CCO)C(=O)c1ccccc1CC(O)CCc1ccccc1C(=O)N(CCO)C(C)(C)C (configuration not stated),Ki,[1],110 nM
same,EC50,[2],3700 nM
CC(C)(C)N(CCO)C(=O)c1ccccc1CCC(O)Cc1ccccc1C(=O)N(CCO)[C@@]12CCCC[C@@H]1CCC2 (relative stereo),Ki,[1],64 nM
same,EC50,[2],7600 nM
